CHOP inh: inhibitors of CHOP promoter induction, primary screen, cell-based, unfolded protein response, luciferase reporter. CHO-K1 CHOP-promoter luciferase, tunicamycin-induced, 15-18 h. inhibition, % at 10 µM. 220,000 tested, 3.8% active. AID 2732, 2010;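 active = compounds that reduced the stress-induced luciferase reporter signal by more than about 70% of percent inhibition, limit read from the data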;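 also: 0% = tunicamycin plus vehicle and 100% = wells without tunicamycin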
T cruzi repl: inhibitors of intracellular T. cruzi growth, primary screen, luminescence, NIH3T3 host cells. AID 1885, 2009. T. cruzi beta-gal in NIH3T3, 90 h. 300,000 tested, 1.4% active. inhibition, % (test concentration not listed);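 active = mean inhibition across valid replicates above about 55%, limit read from the data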;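 also: signal also drops with host cell toxicity which is not excluded here; 0% = plate median of DMSO wells and 100% = zero luminescence signal; higher percent means less beta-gal luminescence so fewer parasites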
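Read-out: Parasite load inhibition, % | Test system: Mouse NIH/3T3 fibroblasts infected with β-gal-expressing T. cruzi Tulahuen C4 | Amount: 5,000 cells/well | Medium: DMEM, 2% fetal bovine serum | Signal: GalScreen β-gal luminescence, detergent lysis, 60 min | Timing: 3 h attach, ≥90 h co-culture | Also added: Tulahuen C4 trypomastigotes, 5000/well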
Lmaj promast: Leishmania major promastigote growth inhibition, primary screen; Leishmania major promastigotes, resazurin fluorescence viability; inhibition, % at 10 µM; 200,000 tested, 9% active; in the data active = inhibition above about 50%;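 also: promastigotes grown with compound for 44 hours at 28 °C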
UPR XBP1 act: activators of adaptive XBP1 UPR arm, primary screen, cell-based, CHO-XBP1 luciferase reporter, luminescence, uHTS | IRE1-XBP1 UPR activation; percent of tunicamycin response, DMSO as zero | activation, % at 20 µM | 330,000 tested, 0.33% active | AID 463104, 2010;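 active = versus positive control, 20 µM dose yields 30% or more activation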;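 also: 100% = tunicamycin at 10 µg/mL and 0% = DMSO only wells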
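Signal: luciferase luminescence; Assay system: CHO-XBP1 luciferase reporter cells; Amount: one thousand reporter cells per well; Dosing: 20 µM single concentration, DMSO 1%; Benchmarks: high control tunicamycin 10 µg/mL final, low control DMSO vehicle only; Schedule: 6 h compound exposure at 37 °C, 5% CO2; Evaluation: percent activation relative to tunicamycin reference.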
Dynein transport: inhibitors of GR-EGFP nuclear translocation, primary screen, dynein cargo transport inhibitor project, imaging, high-content, 3617.4 mouse cells; test concentration mostly 20 µM; stimulated with dexamethasone, 1 µM; stronger effect = lower value; z-score, hits read low; 220,000 tested, 0.47% active; AID 1381, 2008;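 active = plate z-score of nuclear minus cytoplasmic receptor signal below a set negative limit, without overly bright fluorescence or cell loss, cut at about -3.5 in these data, passing the limit was not always enough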;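 also: z-score of nuclear minus cytoplasmic ring GR-EGFP intensity difference per well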
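Medium: Induction medium lacking tetracycline, stripped serum | Probe or stimulus: 1.0 µM final dexamethasone stimulus | Schedule: 48 h induction, then 1 h compound, then 30 min agonist, 37 °C | Signal: Automated 10x imaging of fixed Hoechst-stained cells | Evaluation: Per-cell GR-EGFP intensity, nucleus versus surrounding cytoplasmic ring, well-averaged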
UPR CHOP act: activators of apoptotic CHOP UPR arm, primary screen, cell-based, CHO-CHOP luciferase reporter, luminescence, uHTS. UPR activation; percent of tunicamycin response over DMSO baseline. activation, % at 10 µM. 330,000 tested, 0.34% active;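 active = at 10 µM dose, activation of 40% or more, normalized to positive control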;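 also: 100% = tunicamycin at 10 µg/mL and 0% = DMSO alone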
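Test system: CHO-CHOP cells, stable luciferase reporter of PERK-eIF2a-CHOP signalling | Quantity: 500 CHO-CHOP cells per well | Buffer or medium: F12 plus 10% serum | Compound dosing: 10 µM single point, 0.5% DMSO | Schedule: 6 h compound treatment, 37 °C | Signal: Luciferase luminescence | Control set: Tunicamycin high control, DMSO low control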
An asterisk follows results filed as active; ? = inconclusive; . = no result given. The full list was thinned out, with hits kept by preference.

SMILES | CHOP inh | T cruzi repl | Lmaj promast | UPR XBP1 act | Dynein transport | UPR CHOP act
COc1ccc(NCc2ccc(OC)c(Cn3ccnc3)c2)c(OC)c1 | . | 56* | . | -2 | . | 3
Cc1ccc(S(=O)(=O)N(C)Cc2ccc(C(=O)N/N=C/c3ccc(OC(F)F)cc3OC(F)F)cc2)cc1 | 27 | 23 | 55* | -2 | 0.18 | -2
CC(C)Sc1nc(N2CCOCC2)c2c3c(sc2n1)COC(C)(C)C3 | 82* | 22 | 5 | 2 | -0.38 | 1
CCOc1ccc(Cl)cc1C1=CC(=O)C[C@H](c2ccc(OC)cc2)C1 | . | . | . | 7 | . | 2
CC(C)(C#CCN1CCCCC1)OCCOC(c1ccccc1)c1ccccc1 | 77* | 6 | 22 | -3 | -0.86 | 0
N#Cc1ccsc1NC(=O)c1cnccn1 | 3 | -8 | -2 | 0 | -0.4 | -1
O=c1/c(=C/c2ccccn2)sc2n1CN(c1ccccc1)CN=2 | 9 | 12 | -2 | -1 | 0.21 | 2
Cc1ccccc1NC(=O)Cc1nc(COC(=O)c2cccc([N+](=O)[O-])c2)cs1 | . | -12 | . | -3 | . | -2
COc1ccc(-n2nc([N+](=O)[O-])c(=NCc3ccc4c(c3)OCO4)n2O)cc1 | -30 | 49 | 97* | 2 | 0.081 | 6
O=C1CCN=C(Nc2ccc(F)cc2)N1Cc1ccccc1 | -1 | 23 | 72* | 1 | 3.7 | -1
CC(C)COc1ccc(CNC(=S)Nc2ccccc2)cc1Cl | . | 9 | . | -4 | . | 1
O=[N+]([O-])c1ccc(N2CCN(S(=O)(=O)c3ccc(Cl)c(Cl)c3)CC2)cc1NCCN1CCOCC1 | 57 | 56* | 29 | -1 | -0.64 | 1
COc1ccc(NC(=O)CN(C)C(=O)c2cccc(S(=O)(=O)Nc3ccccc3Cl)c2)cc1 | . | 1 | . | -1 | . | 2
Cc1cccc(/C=C\c2nc3ccccc3c(=O)[nH]2)c1 | 101* | -4 | 6 | -2 | -0.83 | 1
FC(F)(F)c1cc(-c2ccccc2)nc(NCC2CCCO2)n1 (stereo unspecified) | 65 | 19 | 2 | 1 | -0.18 | 0
Cc1cc(N2CCCC2)ccc1/C=C1\NC(=S)N(C)C1=O | -8 | 5 | 7 | 2 | -3.3 | 2
Cc1cccc(NC(=O)c2ccc(S(=O)(=O)N3CCC(C)CC3)cc2)n1 | . | 11 | . | -5 | . | 0
CC(C)(C)c1ccc(C(=O)NCC(=O)OCC(=O)Nc2nc(-c3ccc(F)cc3)cs2)cc1 | 73* | -10 | 2 | -1 | 1.5 | 2
CCN1/C(=C/c2cc[n+](CCCS(=O)(=O)[O-])c3ccccc23)Sc2ccccc21 | 0 | 21 | 100* | 10 | 0.46 | 0
Clc1ccc(OCCCCN2CCc3ccccc3C2)cc1 | 39 | 11 | 85* | 1 | -0.45 | -1
COc1ccc(-c2csc(NC(=S)NC(=O)/C=C/c3ccco3)n2)cc1OC | 95* | -37 | 6 | . | -0.72 | .
Cc1onc(-c2ccccc2)c1C(=O)NNC(=S)NC(=O)c1ccc(Cl)cc1Cl | 86* | -33 | -6 | -1 | -0.29 | -1
Cc1ccc(NCc2nnc(SCC(=O)N3CCCc4ccccc43)o2)c(C)c1 | 75* | 22 | 7 | 2 | 0.53 | -1
CCCCCc1cc(=O)oc2c(C(CCN3CCCC(C)C3)c3ccc(N(C)C)cc3)c(OC)cc(OC)c12 (stereo unspecified) | 84* | 38 | . | 22 | -1.3 | 20
CCc1ccc(Nc2n[n+](-c3ccccc3)c(/C=C/c3ccccc3)s2)cc1 | . | 36 | . | -4 | . | -9
SMILES | CHOP inh | T cruzi repl | Lmaj promast | UPR XBP1 act | Dynein transport | UPR CHOP act
CCn1nnnc1-c1ccc(OC)c(S(=O)(=O)Nc2ccc(C)c(C)c2)c1 | 5 | -11 | 99* | -1 | -0.62 | 4
C/C(=N/NC(=O)c1ccco1)c1cccc(NC(=O)c2ccc(C)o2)c1 | -6 | -2 | 66* | -2 | -0.26 | -1
COc1ccc(-c2nnn(CC(=O)N(CC(=O)NCCC(C)C)c3ccccc3)n2)cc1OC | -11 | -15 | 73* | -4 | -0.59 | 0
O=C(OCC(=O)N1CCc2ccccc21)[C@@H]1CCCN1S(=O)(=O)c1ccccc1F | . | . | . | -3 | . | 2
COc1cc(C#CC#CCN2CCCCC2)ccc1O | 21 | -8 | 86* | 6 | -1.2 | -1
O=C(CSc1ccc(-c2ccco2)nn1)Nc1ccc(F)cc1F | . | 15 | . | -3 | . | 0
Cc1ccccc1OC(C)c1nc(-c2ccccc2)no1 (stereo unspecified) | 32 | 4 | -5 | 9 | -0.71 | 5
Cc1ccc(N/C(N)=N/c2nc(C)cc(C)n2)cc1 | 10 | 32 | 17 | -1 | -0.46 | -2
O=C(CN1C(=O)c2ccc([N+](=O)[O-])cc2C1=O)Nc1ccccc1N1CCCC1 | . | -7 | . | -1 | . | 2
CCN(Cc1ccccc1)C(=O)CS(=O)(=O)c1ccccc1 | -24 | 0 | -1 | -2 | -0.23 | -2
CCc1ccccc1NC(=S)N(Cc1cccnc1)Cc1ccco1 | 25 | ? | 99* | -1 | -0.45 | 2
CCOCCCNC(=O)c1ccc(N2CCCC2)c(NS(=O)(=O)c2ccc(C)cc2)c1 | 11 | -17 | 8 | -1 | 1.1 | 2
Cc1ccc2c(c1)c1ncnc(N3CCOCC3)c1n2C | . | -21 | 2 | 3 | -0.21 | 2
CCO[C@H]1OC(C(=O)NCc2ccccc2)=C[C@@H](c2cn(C(C)=O)c3ccccc23)[C@@H]1CCCO | 36 | 10 | 82* | -5 | -0.38 | 2
CCC(=O)NCCc1nc2cc(NC(=O)c3ccc(F)cc3)ccc2n1C | . | -13 | . | -3 | . | 3
O=S(=O)(c1ccc(Nc2ccc(-c3ccc4c(c3)OCCO4)nn2)cc1)N1CCCC1 | 41 | 49 | 23 | 8 | 2.8 | 3
CCCN(CCC)CCCNC(=O)c1cc2cc3ccc(OC)cc3nc2o1 | . | 45 | 96* | -1 | 0.52 | 2
CCOC(=O)C1=C(COC(=O)c2ccc(OC)c(OC)c2OC)NC(=O)NC1C (stereo unspecified) | . | -13 | . | -1 | . | 2
NC(=O)C(=O)N/N=C/c1cccc(C(F)(F)F)c1 | 6 | 6 | -2 | 0 | -0.75 | 2
COc1ccc(N/C=C\C(=O)c2ccc3c(c2)OCO3)cc1OC | 7 | 0 | 88* | 8 | -0.89 | 8
COc1ccc(/C=C/C(=O)N2CCN(c3ccccn3)CC2)c2ccccc12 | 23 | 3 | -3 | -2 | 0.53 | 2
Cc1ccc(NC(=S)NCC23C=CC(O2)C2C(=O)N(c4ccc(C)cc4)C(=O)C23)cc1 (stereo unspecified) | 19 | -5 | 92* | -5 | 0.7 | 3

Source: PubChem (several laboratories)
